MrgX1 PAM = human MrgX1 positive allosteric modulation, primary screen; MrgX1-HEK293, Fluo-4 calcium flux, FDSS; active compounds read high; 310,000 tested, 0.63% active; B-score at 10 µM; AID 588675; Q96LB2;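 active = plate-corrected calcium response at least 3 library SD above typical, normal starting fluorescence, not activating the receptor alone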;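 also: compound read alongside a low EC10 to EC30 dose of BAM8-22 agonist; peak minus trough fluorescence over baseline measured at the second addition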
Target sequence (Q96LB2 whole entry, looked up): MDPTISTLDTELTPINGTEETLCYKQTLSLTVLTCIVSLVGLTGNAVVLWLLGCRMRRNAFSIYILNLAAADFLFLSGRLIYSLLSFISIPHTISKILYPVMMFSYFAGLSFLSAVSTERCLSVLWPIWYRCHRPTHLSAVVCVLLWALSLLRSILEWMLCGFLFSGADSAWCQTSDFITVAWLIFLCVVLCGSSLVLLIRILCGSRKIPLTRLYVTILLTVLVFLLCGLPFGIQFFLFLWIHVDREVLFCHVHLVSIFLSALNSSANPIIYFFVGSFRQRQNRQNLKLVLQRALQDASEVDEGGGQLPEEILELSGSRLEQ
RGS4 act = RGS4 potentiation or activation. HEK293 M3R/inducible RGS4, carbachol calcium flux Fluo4; active compounds read low. B-score at 10 µM. 310,000 tested, 0.92% active. AID 463111;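 active = B-score of the integrated calcium signal more than 4 SD below the library mean, with starting fluorescence not abnormally high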;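 also: negative B-score means reduced calcium response which marks RGS4 activation or potentiation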
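Assay system: Inducible-RGS4 HEK293 cells carrying M3 receptor | Schedule: Compound preincubation 20 min at room temperature before agonist | Signal: Kinetic calcium fluorescence imaging with Fluo4-AM dye, 2 µM | Read-out basis: B score from integrated fluorescence ratio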
RGS4 inh = inhibitors of human RGS4 | P49798 | HEK293 M3R/RGS4 inducible, Fluo-4 calcium flux; active compounds read high; triggered by carbachol at its EC20 | B-score at 10 µM | 310,000 tested, 0.45% active;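 active = B-score, a plate-corrected calcium signal, over three deviations above library mean, with baseline fluorescence within five deviations of library mean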;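 also: RGS4 expression induced by doxycycline in cells with stable M3 receptor; B-score is computed from the integrated fluorescence ratio over baseline after carbachol; higher B-score means a larger calcium signal and so more RGS4 inhibition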
Target sequence (P49798 whole entry, looked up): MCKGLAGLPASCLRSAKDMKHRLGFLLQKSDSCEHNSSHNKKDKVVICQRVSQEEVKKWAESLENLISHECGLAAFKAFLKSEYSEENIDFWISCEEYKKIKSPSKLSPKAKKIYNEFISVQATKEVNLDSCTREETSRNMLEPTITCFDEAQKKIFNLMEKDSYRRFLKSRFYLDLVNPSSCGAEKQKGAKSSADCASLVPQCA
MrgX1 ag = human MrgX1 receptor agonism, primary screen | B-score at 10 µM | 310,000 tested, 0.44% active | AID 588627 | MrgX1-HEK293 cells, Fluo-4 calcium fluorescence, agonist mode; active compounds read high | Q96LB2;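 active = calcium response B-score plate-corrected fluorescence ratio at least 3 library SD, with starting fluorescence B-score inside 5 SD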
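Assay system: MrgX1-expressing HEK293 cells / Amount: fifteen thousand cells per well / Doses: test compound in the initial addition of three / Timing: cells plated overnight, dye loaded 0.5 h 37 °C, 0.5 h room temperature / Technique: kinetic calcium dye fluorescence, Fluo-4 NW / Control set: positive and negative controls per plate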
MrgX1 antag = blocks BAM8-22 activation of human MrgX1 receptor; MRGX1-HEK293 calcium flux, Fluo-4, BAM8-22 antagonism; active compounds read low; B-score at 10 µM; 310,000 tested, 1.3% active; AID 588676;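 active = calcium-response B-score plate-corrected more than 3 library SD below zero, starting fluorescence within 5 deviations, no agonist response on first addition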;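 also: peak minus trough fluorescence over baseline after final BAM8-22 challenge near maximal dose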
MrgX1 ant reconf = human MrgX1 receptor antagonism, re-confirmation screen; AID 602420; remaining BAM8-22 calcium response % of control (active compounds read low), % at 10 µM; MrgX1-HEK293, BAM8-22 calcium flux, Fluo-4; active compounds read low; 2,300 tested, 19% active; shares compounds with MrgX1 antag;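 active = remaining agonist calcium response no higher than 100% minus 3 SD of agonist-only control wells, with starting fluorescence near control levels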;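 also: agonist BAM8-22 given at a near maximal EC90 to ECmax level; peak minus minimum fluorescence divided by baseline after agonist addition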
HEK293 Ca flux = activity in parental HEK293 cells lacking MrgX1; Fluo-4 calcium fluorescence, FDSS; 4,000 tested, 2% active; fluorescence ratio F(max-min)/F0 at 10 µM; shares compounds with MrgX1 antag;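 active = duplicate-averaged calcium fluorescence ratio at least three times the standard deviation of buffer wells, a nonspecific response in parental cells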
HEK293 Ca counter = activity in parental HEK293 cells without MrgX1; parental HEK293 calcium flux, Fluo-4 fluorescence ratio; active compounds read high; AID 624114; 4,000 tested, 0.4% active; fluorescence ratio F(max-min)/F0 at 10 µM; shares compounds with MrgX1 antag;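 active = calcium fluorescence ratio, averaged over duplicates, at least 3 SD of the buffer-well ratio, meaning a nonspecific response in receptor-free cells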;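 also: untransfected parental HEK293 lacking MrgX1 used as counterscreen for MrgX1 allosteric activators; fluorescence change taken during the second addition on a kinetic imager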
HEK293 Ca cntr2 = MrgX1 activator counter-screen hit in parental HEK293 cells | fluorescence ratio F(max-min)/F0 at 10 µM | Fluo-4 calcium fluorescence (FDSS); active compounds read high | shares compounds with MrgX1 antag | 4,000 tested, 8.7% active | AID 624115;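 active = calcium fluorescence ratio at least three times the spread of buffer wells, meaning a non-specific response in parental cells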
* = called active by the depositor; i = inactive; nt = no result given. Rows were chosen to be rich in hits. Some 3.5% of all compounds tested hit in one or more screens of this group.

SMILES	MrgX1 PAM	RGS4 act	RGS4 inh	MrgX1 ag	MrgX1 antag	MrgX1 ant reconf	HEK293 Ca flux	HEK293 Ca counter	HEK293 Ca cntr2
O=[N+]([O-])c1ccc(Cl)c(S(=O)(=O)Nc2ccc(-c3ccc(N4CCOCC4)nn3)cc2)c1	i	i	i	i	i	nt	nt	nt	nt
O=C(NCc1cn2ccsc2n1)c1c(F)cccc1Cl	i	i	i	i	-5*	i	i	i	i
Cn1c(C(=O)N2CCC(C(N)=O)CC2)cc2cc(Cl)ccc21	i	i	i	i	-6.1*	i	i	i	i
CC(C)CC(=O)Nc1nnc(SCC(=O)NCc2ccc3c(c2)OCO3)s1	i	i	i	i	i	nt	nt	nt	nt
Cn1c(SCC(=O)c2cc(Cl)c(Cl)s2)nnc1-c1ccco1	i	i	i	i	-4.8*	i	i	i	i
CCCn1c(N)c(N(CCOC)C(=O)c2ccc(Cl)c([N+](=O)[O-])c2)c(=O)[nH]c1=O	i	i	i	i	i	nt	nt	nt	nt
CC1CCN(CCOc2cccc(Br)c2)CC1	i	i	i	i	i	nt	nt	nt	nt
Oc1ccccc1NCC(O)Cn1ccc2ccccc21 (stereo unspecified)	i	i	i	i	-5.3*	i	i	i	i
C=C(C)CN1C(=O)C2(OCCO2)c2ccccc21	i	i	i	i	i	nt	nt	nt	nt
CCOC(=O)Cc1csc(NS(=O)(=O)Cc2ccccc2)n1	i	i	i	i	-12*	i	i	i	i
CCN(CC)CCNc1nc2c(c(=O)n(C)c(=O)n2C)n1C/C=C(/C)Cl	i	i	i	i	-4.6*	i	i	i	i
CN1CCN(CCC2Oc3cc([N+](=O)[O-])ccc3NC2=O)CC1 (stereo unspecified)	i	i	i	i	i	nt	nt	nt	nt
O=C(CNC(=O)OCc1ccccc1)Oc1ccc2ccc(=O)oc2c1	i	i	i	i	i	nt	nt	nt	nt
Nc1nnnn1/N=C/C(Br)=C/c1ccccc1	i	i	i	i	-5.1*	i	i	i	i
Cc1ccc(CNc2nc3ccccc3n2C)o1	i	i	i	i	i	nt	nt	nt	nt
CCOc1ccc(-c2c(C(=O)N/N=C/c3sccc3C)nnn2-c2nonc2N)cc1	i	i	i	i	i	nt	nt	nt	nt
COc1ccccc1-c1nnc(SCC(=O)OC(C)C)o1	i	i	i	i	-6.6*	i	i	i	i
CCC(C)C(NC(=O)c1ccc(Cl)cc1)C(=O)Nc1cccnc1 (stereo unspecified)	i	i	i	i	-7.6*	i	i	i	i
CCn1c(C)cc(O)c(C(=O)Nc2cccc(Cl)c2)c1=O	i	i	i	i	i	nt	nt	nt	nt
Nc1nc(Cl)nc2c1ncn2C1CC(O)C(CO)O1 (stereo unspecified)	i	i	i	i	-5.1*	i	i	i	i
Nc1ccc2c3c(cccc13)CC2	i	i	i	i	-7.5*	85%*	i	i	i
Cc1ccc(C)c(CN2C(=O)C3CCCN3c3ccc(C#N)cc32)c1 (stereo unspecified)	i	i	i	i	-5.6*	i	i	i	i
Cc1ccc(NC(=O)CCN2C(=O)C3C4CCC(C4)C3C2=O)cc1Cl (stereo unspecified)	i	i	i	i	i	nt	nt	nt	nt
S=C(NCCc1c[nH]c2ccccc12)NC1CCCCC1	i	i	i	i	i	nt	nt	nt	nt
Cc1cccc(OCC(=O)Nc2ccc(S(=O)(=O)Nc3cc(C)nc(C)n3)cc2)c1	i	i	i	i	i	nt	nt	nt	nt
SMILES	MrgX1 PAM	RGS4 act	RGS4 inh	MrgX1 ag	MrgX1 antag	MrgX1 ant reconf	HEK293 Ca flux	HEK293 Ca counter	HEK293 Ca cntr2
O=C(NCCc1ccccc1)c1cnc2n(c1=O)CCS2	i	i	i	i	i	nt	nt	nt	nt
Cc1noc(C)c1C(=O)NCCCN1CCCC1=O	i	i	i	i	-4.9*	81%*	i	i	i
CC1CN(CCCCOc2cccc(Oc3ccccc3)c2)CC(C)O1 (stereo unspecified)	i	i	i	i	i	nt	nt	nt	nt
Cc1nnc(SCC(=O)NC(=O)NC(C)(C)C)s1	i	i	i	i	-5.6*	i	i	i	i
Cc1sc2nc(SCC(=O)N3CCCCC3)[nH]c(=O)c2c1C	i	i	i	i	-7.3*	i	i	i	i
Cc1ccc(C(C[N+](=O)[O-])c2c(N)n(C)c(=O)n(C)c2=O)cc1 (stereo unspecified)	i	i	i	i	i	nt	nt	nt	nt
COc1cc(NC(=O)C2CSC3(C)CCC(=O)N23)c(OC)cc1Cl (stereo unspecified)	i	i	i	i	-7.8*	83%*	i	i	i
Nc1ccc2c(c1)C(=O)c1ccccc1-2	i	i	i	i	i	nt	nt	nt	nt
COc1ccc(OCCOC(=O)CNS(=O)(=O)c2ccc(SC)c([N+](=O)[O-])c2)cc1	i	i	i	i	i	nt	nt	nt	nt
Cc1cc(-c2csc3ncnc(N4CCN(C)CC4)c23)cc(C)c1C	i	i	i	i	-4.9*	i	i	i	i
Cc1ncoc1C(=O)N1CCCC(C(=O)c2cccc(OC(C)C)c2)C1 (stereo unspecified)	i	i	i	i	-6.1*	i	i	i	i
COc1ccc(NC(=O)OCCN2CCN(Cc3ccccc3)CCC2=O)cc1	i	i	i	i	i	nt	nt	nt	nt
C=CCN1C(=O)c2ccccc2NC1c1cc(Br)cs1 (stereo unspecified)	i	i	i	i	i	nt	nt	nt	nt
COc1ccc(NC(=O)c2nnn(Cc3ccc(SC)cc3)c2N)c(OC)c1	i	i	i	i	-4.7*	i	i	i	i

Screening data deposited in PubChem BioAssay by Johns Hopkins Ion Channel Center.
